# Assay results as given in ChEMBL document CHEMBL1140914, “Synthesis and in vitro and in vivo evaluation of 18F-labeled positron emission tomography (PET) ligands for imaging the vesicular acetylcholine transporter” (J Med Chem, 2009).
# Columns and labels:
# [1] = molecular target: Sigma non-opioid intracellular receptor 1 (Cavia porcellus, UniProt Q60492); test: Displacement of [3H](+)-pentazocine from sigma1 receptor in guinea pig brain membrane by liquid scintillation counting; type: cell membranes
# [2] = molecular target: T1, Vesicular acetylcholine transporter (Homo sapiens, UniProt Q16572); test: Displacement of [3H]vesamicol from human vesicular acetylcholine transporter expressed in rat PC12 cells by liquid scintillation spectrometry; type: cell-based, PC-12
# T1 sequence (Q16572 whole entry): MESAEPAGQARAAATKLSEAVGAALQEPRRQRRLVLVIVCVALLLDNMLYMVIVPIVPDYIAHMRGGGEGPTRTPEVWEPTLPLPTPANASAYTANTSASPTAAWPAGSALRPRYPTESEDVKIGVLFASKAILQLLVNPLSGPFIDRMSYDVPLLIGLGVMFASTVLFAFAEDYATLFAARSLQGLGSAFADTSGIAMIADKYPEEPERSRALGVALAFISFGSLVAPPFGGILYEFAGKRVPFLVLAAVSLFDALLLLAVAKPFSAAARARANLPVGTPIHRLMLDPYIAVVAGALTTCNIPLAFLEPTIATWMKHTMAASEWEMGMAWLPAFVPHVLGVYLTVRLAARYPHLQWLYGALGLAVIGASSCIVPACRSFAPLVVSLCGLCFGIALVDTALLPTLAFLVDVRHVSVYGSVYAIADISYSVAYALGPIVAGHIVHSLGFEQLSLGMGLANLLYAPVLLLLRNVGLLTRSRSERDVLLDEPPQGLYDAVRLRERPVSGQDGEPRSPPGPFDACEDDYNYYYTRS
# [3] = Displacement of [3H]DTG from sigma2 receptor in rat liver membrane; type: cell membranes
# Summary of the method: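 Rat liver membrane homogenate (~300 μg protein) incubated 2 h at room temperature with ~5 nM [3H]DTG plus 1 μM (+)-pentazocine to mask σ1 sites. Haloperidol 10 μM defines nonspecific binding. Filtered and counted.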
# [4] = Selectivity ratio of Ki for human vesicular acetylcholine transporter to Ki for sigma1 receptor in guinea pig brain membrane; type: cell membranes
# Sequence of Sigma non-opioid intracellular receptor 1 (Q60492 whole entry): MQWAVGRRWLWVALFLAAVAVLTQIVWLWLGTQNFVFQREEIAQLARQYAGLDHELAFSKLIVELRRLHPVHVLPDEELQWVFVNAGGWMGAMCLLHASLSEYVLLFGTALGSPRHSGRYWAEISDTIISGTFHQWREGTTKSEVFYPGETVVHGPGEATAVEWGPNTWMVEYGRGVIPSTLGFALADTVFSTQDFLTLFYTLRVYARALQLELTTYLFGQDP
SMILES,Ki [1],Ki [2],Ki [3],Kd [2],Ratio Ki [4]
O[C@@H]1CCN(Cc2ccc(F)cc2)C[C@H]1N1CCC(c2ccccc2)CC1,0.0216 µM,0.00022 µM,0.0359 µM,,98
NCC1(c2ccccc2)CCN([C@@H]2Cc3c(I)cccc3C[C@H]2O)CC1,,,,0.003 µM,
O[C@@H]1CC[C@H](OCc2ccc(F)cc2)C[C@H]1N1CCC(c2ccccc2)CC1,0.0306 µM,0.0107 µM,0.0185 µM,,
O=C(c1ccc(F)cc1)C1CCN([C@@H]2Cc3ccccc3C[C@H]2O)CC1 (racemic),,,0.251 µM,,

# More lines, main results first:
Ki [1],Ki [2],Ki [3],Kd [2],SMILES,Ratio Ki [4]
,0.00077 µM,,,O[C@@H]1Cc2cccc(OCCCF)c2C[C@H]1N1CCC(c2ccccc2)CC1,
,0.00045 µM,,,O[C@@H]1Cc2cccc(OC/C=C/I)c2C[C@H]1N1CCC(c2ccccc2)CC1,
0.0213 µM,0.33 µM,0.0158 µM,,O[C@@H]1C[C@H](OCc2ccc(F)cc2)CC[C@H]1N1CCC(c2ccccc2)CC1,
